Results published in ChEMBL document CHEMBL3352048, “Development of 2-(4-oxoquinazolin-3(4H)-yl)acetamide derivatives as novel enoyl-acyl carrier protein reductase (InhA) inhibitors for the treatment of tuberculosis” (Eur J Med Chem, 2014).
Converted amounts (≈) assume the structure as drawn.

Assays:
[1] = test system: Mycobacterium tuberculosis; assay: Antimycobacterial activity against Mycobacterium tuberculosis H37Rv ATCC 27294 after 28 days by two-fold serial dilution assay; format: functional; details: H37Rv ATCC 27294, 672 h
Summary of the method: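 Agar dilution test against M. tuberculosis H37Rv (ATCC27294). Drug concentrations ran from 50 µg/mL to 0.78 µg/mL, tested in duplicate. MIC was taken as the minimum concentration inhibiting growth.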

[2] = test system: Mycobacterium tuberculosis; assay: Antimycobacterial activity against Mycobacterium tuberculosis H37Rv ATCC 27294 after 28 days by two-fold serial dilution assay in presence of […] piperine efflux pump inhibitor; format: functional; details: H37Rv ATCC 27294, 672 h
[3] = Cytotoxicity against mouse RAW264.7 cells at 50 uM after 72 hrs by MTT assay; format: cell-based; details: read-out: INH
Summary of the method: (§1)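 RAW 264.7 mouse leukemic monocyte macrophages were exposed to compound for 72 h, tested at concentrations up to 100 µM. Viability was read as MTT conversion to formazan (CellTiter 96 non-radioactive proliferation assay). Results are reported as percentage inhibition.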

[4] = biological target: T1, Enoyl-[acyl-carrier-protein] reductase [NADH] (Mycobacterium tuberculosis, UniProt P9WGR1); assay: Inhibition of Mycobacterium tuberculosis recombinant InhA expressed in Escherichia coli BL21 (DE3) using 2-trans-decenoyl substrate by spectrophotometry
T1 sequence (P9WGR1 whole entry): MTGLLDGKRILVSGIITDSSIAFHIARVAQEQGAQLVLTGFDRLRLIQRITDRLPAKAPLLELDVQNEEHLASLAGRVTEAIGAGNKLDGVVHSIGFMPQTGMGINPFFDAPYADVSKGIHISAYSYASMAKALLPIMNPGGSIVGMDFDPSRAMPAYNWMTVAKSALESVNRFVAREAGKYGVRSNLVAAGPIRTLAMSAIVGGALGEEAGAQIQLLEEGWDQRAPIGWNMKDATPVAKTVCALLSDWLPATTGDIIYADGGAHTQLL
Summary of the method: (§2)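 Recombinant M. tuberculosis InhA was expressed in E. coli and purified. Inhibition was screened as percent inhibition at 10 µM. IC50 values came from dose-response curves of log concentration versus % inhibition.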

[5] = biological target: T2, Enoyl-[acyl-carrier-protein] reductase [NADH] (Mycobacterium tuberculosis) (UniProt P9WGR1); assay: Inhibition of Mycobacterium tuberculosis recombinant InhA expressed in Escherichia coli BL21 (DE3) using 2-trans-decenoyl substrate at 10 uM by spectrophotometry; summary of the method: as §2
T2 sequence (whole entry): T1 sequence (P9WGR1 whole entry)

[6] = Cytotoxicity against mouse RAW264.7 cells at 100 uM after 72 hrs by MTT assay; format: cell-based; details: read-out: INH; summary of the method: as §1

Compound | MIC [1] [µM] | MIC [2] [µM] | cytotoxicity at 72 h, 50 µM [3] [%] | IC50 [4] [µM] | inhibition [5] [%] | cytotoxicity at 72 h, 100 µM [6] [%]
NNC(=O)c1ccncc1 [ISONIAZID] | 0.72 (≈ 0.0987 µg/mL) |  |  |  |  | 
Cc1nc2ccc(Cl)cc2c(=O)n1CC(=O)NCc1cccs1 | 18 (≈ 6.25 µg/mL) | 4.48 | 47.5 | 6.76 | 70.2 | 51.7
CO[C@H]1/C=C/O[C@@]2(C)Oc3c(C)c(O)c4c(O)c(c(/C=N/N5CCN(C)CC5)c(O)c4c3C2=O)NC(=O)/C(C)=C\C=C\[C@H](C)[C@H](O)[C@@H](C)[C@@H](O)[C@@H](C)[C@H](OC(C)=O)[C@@H]1C [RIFAMPIN] | 0.15 (≈ 0.123 µg/mL) |  |  |  |  | 
CC1COc2c(N3CCN(C)CC3)c(F)cc3c(=O)c(C(=O)O)cn1c23 (stereo not drawn) [OFLOXACIN] | 2.16 (≈ 0.781 µg/mL) |  |  |  |  | 
O=C(Cn1cnc2ccccc2c1=O)Nc1nccs1 |  |  |  |  | 31 | 
O=C(Cn1cnc2ccc(Cl)cc2c1=O)NCc1cccs1 | 9.36 (≈ 3.12 µg/mL) | 2.33 | 32.4 | 7.12 | 68.9 | 45.2
O=C(Cn1cnc2ccc(Cl)cc2c1=O)NCc1nc2ccc([N+](=O)[O-])cc2s1 | 30.1 (≈ 12.9 µg/mL) | 30.1 | 15.8 |  | 45.6 | 62.8
Cc1nc2ccccc2c(=O)n1CC(=O)NCc1cccs1 | 9.97 (≈ 3.12 µg/mL) | 4.97 | 35.6 | 6.01 | 68.2 | 38.6
CC[C@@H](CO)NCCN[C@@H](CC)CO [ETHAMBUTOL] | 7.64 (≈ 1.56 µg/mL) |  |  |  |  | 
Cc1nc2ccc(Cl)cc2c(=O)n1CC(=O)NCc1nc2ccc([N+](=O)[O-])cc2s1 | 58.2 (≈ 25.8 µg/mL) |  | 28.4 |  | 54.1 | 33.7
Cc1cccc(NC(=O)Cn2cnc3ccccc3c2=O)c1 |  |  |  |  | 14.5 | 
Cc1nc2ccc(Cl)cc2c(=O)n1CC(=O)Nc1ccccc1 | 4.76 (≈ 1.56 µg/mL) | 2.38 | 19.9 | 3.12 | 88.1 | 28.7
O=C(Cn1cnc2ccc(Cl)cc2c1=O)Nc1ccccc1 | 4.97 (≈ 1.56 µg/mL) | 1.24 | 3.51 | 7.78 | 58.3 | 53
O=C(Cn1cnc2ccccc2c1=O)Nc1cc(C(F)(F)F)ccc1Cl | 8.18 (≈ 3.12 µg/mL) | 2.04 | 10.1 | 8.16 | 58.1 | 35.6
O=C(Cn1cnc2ccc(Cl)cc2c1=O)NCc1ccco1 | 4.91 (≈ 1.56 µg/mL) | 4.91 | 30.7 | 3.12 | 82.4 | 42.5
Cc1nc2ccccc2c(=O)n1CC(=O)NCc1nc2ccc([N+](=O)[O-])cc2s1 | > 63.2 |  | 34 | 6.16 | 64 | 37.4
Cc1nc2ccccc2c(=O)n1CC(=O)NCc1ccco1 | 84.1 (≈ 25 µg/mL) | 42 | 25.5 | 6.86 | 70.1 | 41.5
O=C(Cn1cnc2ccccc2c1=O)Nc1cc(Cl)ccc1Cl |  |  |  |  | 16.3 | 
O=C(Cn1cnc2ccccc2c1=O)NCc1ccco1 | 5.5 (≈ 1.56 µg/mL) | 2.75 | 1.96 |  | 46.1 | 13.7
Cc1nc2ccccc2c(=O)n1CC(=O)Nc1ccccc1 | 10.7 (≈ 3.12 µg/mL) | 5.31 | 11.2 | 8.92 | 60.1 | 29.7
O=C(Cn1cnc2ccccc2c1=O)NCc1cccs1 | 5.21 (≈ 1.56 µg/mL) | 1.3 | 4.38 |  | 33.7 | 41.4
Cc1nc2ccc(Cl)cc2c(=O)n1CC(=O)NCc1ccco1 | 4.7 (≈ 1.56 µg/mL) | 1.17 | 3.36 | 4.52 | 78.1 | 5.37
O=C(Cn1cnc2ccccc2c1=O)Nc1ccccc1 | 11.2 (≈ 3.12 µg/mL) | 5.58 | 21.2 |  | 52.1 | 31.1
O=C(Cn1cnc2ccccc2c1=O)NCc1nc2ccc([N+](=O)[O-])cc2s1 | 4.09 (≈ 1.62 µg/mL) | 1.02 | 13.1 | 5.12 | 72.2 | 50.5
O=C(Cn1cnc2ccc(Cl)cc2c1=O)Nc1cc(C(F)(F)F)ccc1Cl | 3.74 (≈ 1.56 µg/mL) | 1.87 | 48.9 | 4.56 | 80.1 | 53.6
